Measured values as given in ChEMBL document CHEMBL1132570, “Synthesis of cytotoxic indenoisoquinoline topoisomerase I poisons” (1999).

Legend:
[1] = tested on: DU-145; assay: Cytotoxicity against prostate DU-145 human cancer cell line.; format: functional
Procedure, shortened: (§1)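 GI50 = concentration giving 50% growth inhibition, from a screen of about 55 human cancer cell lines over a 10^-8 to 10^-4 M test range. Values come from two determinations where a population standard deviation is shown, otherwise from single determinations.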

[2] = molecular target: T1, DNA topoisomerase 1 (Homo sapiens) (UniProt P11387); assay: The activity was examined against DNA topoisomerase I mediated DNA cleavage using 3'-End-labelled 161 BP plasmid DNA. 0 indicates inactive
T1 sequence (whole entry): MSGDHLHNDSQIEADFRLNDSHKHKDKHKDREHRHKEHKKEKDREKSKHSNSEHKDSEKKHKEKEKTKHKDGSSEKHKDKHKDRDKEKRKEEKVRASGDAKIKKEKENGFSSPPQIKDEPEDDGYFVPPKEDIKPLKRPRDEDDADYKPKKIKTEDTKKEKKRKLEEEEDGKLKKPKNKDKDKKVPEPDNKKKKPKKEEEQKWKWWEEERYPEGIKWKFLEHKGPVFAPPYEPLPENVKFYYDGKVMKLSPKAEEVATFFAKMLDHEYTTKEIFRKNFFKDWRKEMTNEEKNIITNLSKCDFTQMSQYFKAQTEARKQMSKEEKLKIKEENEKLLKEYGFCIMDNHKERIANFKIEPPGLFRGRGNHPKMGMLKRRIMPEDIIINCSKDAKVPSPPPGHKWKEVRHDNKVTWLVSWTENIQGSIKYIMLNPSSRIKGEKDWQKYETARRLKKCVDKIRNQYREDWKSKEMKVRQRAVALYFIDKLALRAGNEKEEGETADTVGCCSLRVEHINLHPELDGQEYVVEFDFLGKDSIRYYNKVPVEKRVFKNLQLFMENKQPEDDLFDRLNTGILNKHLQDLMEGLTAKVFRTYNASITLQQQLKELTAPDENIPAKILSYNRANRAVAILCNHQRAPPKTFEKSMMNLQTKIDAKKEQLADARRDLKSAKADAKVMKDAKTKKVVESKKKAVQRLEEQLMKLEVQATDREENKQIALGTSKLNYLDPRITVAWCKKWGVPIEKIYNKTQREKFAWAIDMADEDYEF
Procedure, shortened: (§2)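 A 161 bp PvuII–HindIII fragment of pBluescript SK(–) was 3'-end-labeled at the HindIII site with [α-32P]dCTP by Klenow fill-in. About 50 000 dpm per reaction was incubated with top1 and drug (0.1–300 μM) at 30 °C for 30 min, then stopped with 0.5% SDS (final). Products were run on 16% polyacrylamide/7 M urea gels at 51 °C and imaged by phosphorimager.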

[3] = tested on: UACC-62; assay: In vitro cytotoxicity against UACC-62 (Human melanoma) cell line.; format: functional; procedure, shortened: as §1
[4] = tested on: MDA-MB-435; assay: Compound was tested for its cytotoxicity against breast MDA-MB-435 Human cancer cell line; format: functional; procedure, shortened: as §1
[5] = tested on: HOP-62; assay: Cytotoxicity against lung HOP-62 human cancer cell line.; format: functional; procedure, shortened: as §1
[6] = tested on: OVCAR-3; assay: Cytotoxicity against ovarian OVCAR-3 human cancer cell line.; format: functional; procedure, shortened: as §1
[7] = tested on: HCT-116; assay: Cytotoxicity against colon HCT116 human cancer cell line.; format: functional; procedure, shortened: as §1
[8] = molecular target: T1, DNA topoisomerase 1 (Homo sapiens); assay: The activity was examined against DNA topoisomerase I mediated DNA cleavage using 3''-End-labelled 161 BP plasmid DNA. +/- indicates less than 20% of the activity of 1 uM camptothecin; procedure, shortened: as §2
[9] = tested on: MDA-MB-435; assay: In vitro cytotoxicity against MDA-MB-435 (Human breast cancer) cell line.; format: functional; procedure, shortened: as §1
[10] = tested on: SN12C; assay: In vitro cytotoxicity against SN12C (Human renal cancer) cell line.; format: functional; procedure, shortened: as §1
[11] = tested on: SF-539; assay: Compound was tested for its cytotoxicity against CNS SF-539 Human cancer cell line; format: functional; procedure, shortened: as §1
[12] = molecular target: T1, DNA topoisomerase 1 (Homo sapiens); assay: The activity was examined against DNA topoisomerase I mediated DNA cleavage using 3''-End-labelled 161 BP plasmid DNA.+ indicates between 20 and 50% of the activity of 1 uM camptothecin; procedure, shortened: as §2
[13] = tested on: SF-539; assay: Compound was tested for its cytotoxicity against CNS SF-539 cell line; format: functional; details: Homo sapiens; procedure, shortened: as §1
[14] = molecular target: T1, DNA topoisomerase 1 (Homo sapiens); assay: The activity was examined against DNA topoisomerase I mediated DNA cleavage using 3''-End-labelled 161 BP plasmid DNA; +/- less than 20% of the activity of 1 uM camptothecin; procedure, shortened: as §2
[15] = molecular target: T1, DNA topoisomerase 1 (Homo sapiens); assay: The activity was examined against DNA topoisomerase I mediated DNA cleavage using 3''-End-labelled 161 BP plasmid DNA. +/- less than 20% of the activity 0f 1 uM camptothecin; procedure, shortened: as §2
[16] = molecular target: T1, DNA topoisomerase 1 (Homo sapiens); assay: The activity was examined against DNA topoisomerase I mediated DNA cleavage using 3''-End-labelled 161 BP plasmid DNA. + indicates between 20 and 50% of the activity of 1 uM camptothecin; procedure, shortened: as §2
[17] = molecular target: T1, DNA topoisomerase 1 (Homo sapiens); assay: The activity was examined against DNA topoisomerase I mediated DNA cleavage using 3''-End-labelled 161 BP plasmid DNA. +/- indicates less than 20% of the activity 0f 1 uM camptothecin; procedure, shortened: as §2
[18] = molecular target: T1, DNA topoisomerase 1 (Homo sapiens); assay: The activity was examined against DNA topoisomerase I mediated DNA cleavage using 3'-End-labelled 161 BP plasmid DNA; 0 indicates inactive; procedure, shortened: as §2
[19] = molecular target: T1, DNA topoisomerase 1 (Homo sapiens); assay: The activity was examined against DNA topoisomerase I mediated DNA cleavage using 3'-End-labelled 161 BP plasmid DNA.0 indicates inactive; procedure, shortened: as §2
[20] = molecular target: T1, DNA topoisomerase 1 (Homo sapiens); assay: The activity was examined against DNA topoisomerase I mediated DNA cleavage using 3''-End-labelled 161 BP plasmid DNA.+/- indicates less than 20% of the activity of 1 uM camptothecin; procedure, shortened: as §2

SMILES	Top1 cleavage activity [2]	Top1 cleavage activity [8]	Top1 cleavage activity [14]	Top1 cleavage activity [15]	Top1 cleavage activity [17]	Top1 cleavage activity [18]	Top1 cleavage activity [19]	Top1 cleavage activity [20]	GI50 [1]	GI50 [3]	GI50 [4]	GI50 [5]	GI50 [6]	GI50 [7]	GI50 [9]	GI50 [10]	GI50 [11]	Top1 cleavage activity [12]	GI50 [13]	Top1 cleavage activity [16]
C=CCN1C(=O)c2cc(OC)c(OC)cc2[C@H]2C(=O)c3cc4c(cc3[C@H]21)OCO4	0	–	–	–	–	–	–	–	0.77 µM	0.38 µM	1.4 µM	0.36 µM	1.78 µM	0.34 µM	–	–	–	–	–	–
CCCCn1c2c(c3cc(OC)c(OC)cc3c1=O)C(=O)c1cc3c(cc1-2)OCO3	–	–	–	–	–	–	–	–	16 µM	21 µM	–	16 µM	78 µM	45 µM	> 100 µM	–	–	20-50% of the activity of 1 uM camptothecin	–	–
Cn1c2c(c3ccccc3c1=O)C(=O)c1cc3c(cc1-2)OCO3	–	–	–	–	–	–	–	–	> 100 µM	> 100 µM	–	22 µM	> 100 µM	54 µM	–	> 100 µM	–	20-50% of the activity of 1 uM camptothecin	–	–
COC(=O)Cn1c2c(c3ccccc3c1=O)C(=O)c1ccccc1-2	0	–	–	–	–	–	–	–	> 100 µM	> 100 µM	–	–	> 100 µM	–	> 100 µM	> 100 µM	> 100 µM	–	–	–
CCn1c2c(c3cc(OC)c(OC)cc3c1=O)C(=O)c1cc3c(cc1-2)OCO3	–	–	–	+/-	–	–	–	–	2.3 µM	2.1 µM	–	2.2 µM	3 µM	2.6 µM	2.6 µM	3.6 µM	2 µM	–	–	–
O=C(O)CCCn1c2c(c3ccccc3c1=O)C(=O)c1ccccc1-2	–	–	–	–	–	–	–	–	48 µM	73 µM	–	87 µM	> 100 µM	40 µM	> 100 µM	27 µM	–	–	–	–
C=CCn1c2c(c3cc(OC)c(OC)cc3c1=O)C(=O)c1cc3c(cc1-2)OCO3	–	–	–	–	–	–	–	–	3.2 µM	–	–	3.4 µM	6.6 µM	2.3 µM	5.2 µM	2.6 µM	2.2 µM	20-50% of the activity of 1 uM camptothecin	–	–
O=C1c2ccccc2-c2c1c1ccccc1c(=O)n2CCCCCO	–	–	–	–	–	–	–	–	3.4 µM	14.3 µM	–	4.4 µM	93 µM	3.9 µM	41 µM	–	–	–	–	20-50% of the activity of 1 uM camptothecin
COc1cc2c3c(n(CCCCCO)c(=O)c2cc1OC)-c1cc2c(cc1C3=O)OCO2	–	–	–	–	–	–	–	–	5.1 µM	> 100 µM	–	8.7 µM	> 100 µM	> 100 µM	> 100 µM	–	–	–	–	20-50% of the activity of 1 uM camptothecin
CCN1C(=O)c2cc(OC)c(OC)cc2[C@@H]2[C@H]1c1cc3c(cc1[C@@H]2O)OCO3	0	–	–	–	–	–	–	–	> 100 µM	–	–	> 100 µM	> 100 µM	> 100 µM	> 100 µM	> 100 µM	> 100 µM	–	–	–
COc1cc2c(cc1OC)[C@H]1C(=O)c3cc(OS(C)(=O)=O)c(OC)cc3[C@H]1N(C)C2=O	–	–	–	–	+/-	–	–	–	–	–	–	–	–	–	–	–	–	–	–	–
CCN1C(=O)c2cc(OC)c(OC)cc2[C@H]2C(=O)c3cc4c(cc3[C@H]21)OCO4	–	–	–	–	–	–	–	+/-	0.42 µM	0.18 µM	–	0.29 µM	0.44 µM	0.29 µM	0.45 µM	–	–	–	–	–
CCn1c2c(c3ccccc3c1=O)C(=O)c1ccccc1-2	0	–	–	–	–	–	–	–	–	–	–	–	–	–	–	–	–	–	–	–
COc1cc2c3c(n(C)c(=O)c2cc1OC)-c1cc2c(cc1C3=O)OCO2	–	–	–	–	–	–	–	–	37 µM	4.2 µM	–	1.3 µM	–	35 µM	96 µM	68 µM	41 µM	–	–	–
COc1cc2c3c(n(CCCCO)c(=O)c2cc1OC)-c1cc2c(cc1C3=O)OCO2	–	–	–	–	–	–	–	–	0.36 µM	0.99 µM	–	0.7 µM	3.7 µM	1.4 µM	10 µM	–	–	–	–	20-50% of the activity of 1 uM camptothecin
CCCCn1c2c(c3ccccc3c1=O)C(=O)c1cc3c(cc1-2)OCO3	–	–	–	–	–	–	–	–	38 µM	8.2 µM	–	17 µM	94 µM	2.9 µM	> 100 µM	37 µM	9 µM	20-50% of the activity of 1 uM camptothecin	–	–
CC[n+]1cc2cc(OC)c(OC)cc2c2c1-c1cc3c(cc1C2)OCO3	–	–	–	–	–	–	–	–	58 µM	–	–	22 µM	1.9 µM	13 µM	14 µM	2.7 µM	56 µM	–	–	–

Further lines, with some results ahead:

Top1 cleavage activity [2]	Top1 cleavage activity [8]	Top1 cleavage activity [14]	Top1 cleavage activity [15]	Top1 cleavage activity [17]	Top1 cleavage activity [18]	Top1 cleavage activity [19]	Top1 cleavage activity [20]	SMILES	GI50 [1]	GI50 [3]	GI50 [4]	GI50 [5]	GI50 [6]	GI50 [7]	GI50 [9]	GI50 [10]	GI50 [11]	Top1 cleavage activity [12]	GI50 [13]	Top1 cleavage activity [16]
–	+/-	–	–	–	–	–	–	COc1cc2c(cc1OC)[C@H]1C(=O)c3cc4c(cc3[C@H]1N(C)C2=O)OCO4	4.1 µM	0.42 µM	–	9.4 µM	6.7 µM	2 µM	17 µM	2.1 µM	3.1 µM	–	–	–
0	–	–	–	–	–	–	–	O=C1c2ccccc2-c2oc(=O)c3ccccc3c21	> 100 µM	> 100 µM	–	> 100 µM	> 100 µM	> 100 µM	> 100 µM	> 100 µM	> 100 µM	–	–	–
0	–	–	–	–	–	–	–	O=C1c2ccccc2-c2c1c1ccccc1c(=O)n2C1CC1	> 100 µM	84 µM	> 100 µM	61 µM	> 100 µM	> 100 µM	–	> 100 µM	–	–	> 100 µM	–
0	–	–	–	–	–	–	–	COc1cc2c3c(n(C)c(=O)c2cc1OC)-c1cc(OC)c(OC)c(OC)c1C3=O	> 100 µM	55 µM	> 100 µM	> 100 µM	> 100 µM	> 100 µM	–	> 100 µM	–	–	> 100 µM	–
–	–	+/-	–	–	–	–	–	COc1cc2c3c(n(Cc4ccccc4)c(=O)c2cc1OC)-c1cc2c(cc1C3=O)OCO2	4 µM	50 µM	–	12 µM	> 100 µM	> 100 µM	> 100 µM	–	–	–	–	–
0	–	–	–	–	–	–	–	CCCn1c2c(c3ccccc3c1=O)C(=O)c1ccccc1-2	–	–	–	–	–	–	–	–	–	–	–	–
0	–	–	–	–	–	–	–	CCN1Cc2cc(OC)c(OC)cc2[C@@H]2[C@H]1c1cc3c(cc1[C@@H]2O)OCO3	41 µM	–	–	30 µM	24 µM	35 µM	25 µM	26 µM	50 µM	–	–	–
–	–	–	–	–	0	–	–	COc1ccc(-n2c3c(c4cc(OC)c(OC)cc4c2=O)C(=O)c2cc4c(cc2-3)OCO4)cc1	76 µM	> 100 µM	–	20 µM	> 100 µM	> 100 µM	> 100 µM	> 100 µM	> 100 µM	–	–	–
–	–	–	–	–	–	0	–	COc1cc2c3c(n(C)c(=O)c2cc1OC)-c1cc(OCc2ccccc2)c(OCc2ccccc2)cc1C3=O	> 100 µM	> 100 µM	–	46 µM	58 µM	80 µM	> 100 µM	> 100 µM	39 µM	–	–	–
